In ChEMBL document CHEMBL1123528, “Syntheses and in vitro evaluation of 4-(2-aminoethyl)-2(3H)-indolones and related compounds as peripheral prejunctional dopamine receptor agonists” (J Med Chem, 1986) one finds EC50 data, which are given here for 17 compounds.

As a reminder, the EC50 is the concentration that produces a half-maximal response. Lower therefore signals greater potency.

The species entered for the assay is Oryctolagus cuniculus. The assay can be described thus: Ability to stimulate peripheral prejunctional dopaminergic receptors by 50% inhibition of vasoconstrictor response to field stimulation in isolated perfused rabbit ear artery. The format is functional. Put shortly:
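Isolated rabbit ear artery, perfused, constricted by electrical field (nerve) stimulation. The test drug was given in increasing concentrations, each left in contact with the tissue for 4 min, and the concentration was raised right after the response to nerve stimulation. For dopaminergic blockade, (S)-sulpiride superfusion began after the initial concentration-effect curve was obtained.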
In the case of `CCCN(CCC)CCc1ccc(OC)c2c1CC(=O)N2`, the concentration for a half-maximal effect (EC50) was > 3000 nM.
The figure for `CCCN(CCc1ccc(O)cc1)CCc1cccc2c1CC(=O)N2` is 28 nM; for `NCCc1ccc2c(c1)CC(=O)N2` it is > 3000 nM.
In turn, `CCCN(CCC)CCc1ccc(O)c(NC=O)c1` had an EC50 of 750 nM.
Regarding `CCCN(CCC)CCc1ccc(O)c2c1CC(=O)N2C`, the EC50 is > 3000 nM.
As to `CCCN(CCC)CCc1ccc2c(c1)NC(=O)C2`, the concentration for a half-maximal effect (EC50) was > 3000 nM.
The compound `CCCN(CCC)CCc1ccc(O)c2c1C(C)C(=O)N2` (configuration not stated) yielded an EC50 of 18 nM.
`CCCN(CCC)CCc1ccc(O)cc1` registered an EC50 of 80 nM.
Compound `NCCc1ccc(O)c2c1CC(=O)N2` returned an EC50 of 116 nM.
For the compound `CCCN(CCC)CCc1ccc(O)c2c1C(C)(C)C(=O)N2`, the EC50 was > 3000 nM.
The figure for `O=C1Cc2c(CCNCCc3ccc(O)cc3)ccc(O)c2N1` is 53 nM.
With `CCCN(CCC)CCc1ccc(O)c2c1C(C)(O)C(=O)N2` (configuration not stated), the 50% effective concentration (EC50) is 218 nM.
As to `CCCN(CCC)CCc1ccc2c(c1)CC(=O)N2`, the EC50 was determined as 3000 nM.
For `CCCN(CCC)CCc1ccc(O)c(NC(C)=O)c1`, the half-maximal effective concentration (EC50) is > 10000 nM.
For `CCCN(CCC)CCc1cccc(O)c1` the value was 700 nM.
For the compound `NCCc1ccc(O)c(O)c1` [DOPAMINE], the EC50 came out at 73 nM.
For `CCCN(CCC)CCc1cccc2c1CC(=O)N2` [ROPINIROLE] the value was 100 nM.
